Laboratory results taken from ChEMBL document CHEMBL3526118, “Combination of GSH trapping and time-dependent inhibition assays as a predictive method of drugs generating highly reactive metabolites” (Drug Metab Dispos, 2011).

What was measured:
CYP1A2 = molecular target: T1, CYP1A2 (Homo sapiens, UniProt P05177); test: in vitro
T1 sequence (P05177 whole entry): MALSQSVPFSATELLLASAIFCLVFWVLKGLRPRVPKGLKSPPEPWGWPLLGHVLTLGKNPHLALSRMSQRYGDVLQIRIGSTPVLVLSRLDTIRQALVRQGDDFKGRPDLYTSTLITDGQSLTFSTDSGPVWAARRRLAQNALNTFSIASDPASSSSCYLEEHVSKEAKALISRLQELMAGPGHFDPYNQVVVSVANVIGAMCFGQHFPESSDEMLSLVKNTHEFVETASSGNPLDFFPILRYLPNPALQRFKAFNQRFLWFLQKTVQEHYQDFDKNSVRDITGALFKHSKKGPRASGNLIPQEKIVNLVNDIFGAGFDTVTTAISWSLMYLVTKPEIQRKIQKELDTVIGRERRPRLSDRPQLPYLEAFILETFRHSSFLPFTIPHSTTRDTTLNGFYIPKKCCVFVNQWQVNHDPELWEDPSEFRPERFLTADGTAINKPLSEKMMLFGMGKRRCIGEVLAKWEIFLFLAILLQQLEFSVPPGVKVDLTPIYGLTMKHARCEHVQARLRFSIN

Liver microsome [1] = test: Covalent binding in human liver microsomes measured per mg of protein using radiolabelled compound at 10 uM after 1 hr incubation by liquid scintillation counting
Liver microsome [2] = conditions: human, microsomes, 100 µM
CYP2C19 = CYP2C19 (Homo sapiens, UniProt P33261); test: in vitro
Sequence of CYP2C19 (P33261 whole entry): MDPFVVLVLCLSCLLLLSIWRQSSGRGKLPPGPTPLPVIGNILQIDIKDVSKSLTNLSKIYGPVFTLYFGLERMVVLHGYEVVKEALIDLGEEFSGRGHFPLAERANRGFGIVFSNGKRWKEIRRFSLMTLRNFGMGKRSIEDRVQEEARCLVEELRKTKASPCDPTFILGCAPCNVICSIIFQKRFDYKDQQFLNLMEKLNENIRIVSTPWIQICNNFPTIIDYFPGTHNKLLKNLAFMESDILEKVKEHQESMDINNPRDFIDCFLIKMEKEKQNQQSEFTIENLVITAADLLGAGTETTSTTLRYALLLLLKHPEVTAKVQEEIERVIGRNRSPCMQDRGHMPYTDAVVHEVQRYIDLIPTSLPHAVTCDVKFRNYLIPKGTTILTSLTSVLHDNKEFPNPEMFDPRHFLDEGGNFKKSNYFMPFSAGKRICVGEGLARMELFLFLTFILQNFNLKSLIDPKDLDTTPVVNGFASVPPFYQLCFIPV

CYP2D6 [3] = molecular target: T2, CYP2D6 (Homo sapiens, UniProt P10635); test: in vitro
T2 sequence (P10635 whole entry): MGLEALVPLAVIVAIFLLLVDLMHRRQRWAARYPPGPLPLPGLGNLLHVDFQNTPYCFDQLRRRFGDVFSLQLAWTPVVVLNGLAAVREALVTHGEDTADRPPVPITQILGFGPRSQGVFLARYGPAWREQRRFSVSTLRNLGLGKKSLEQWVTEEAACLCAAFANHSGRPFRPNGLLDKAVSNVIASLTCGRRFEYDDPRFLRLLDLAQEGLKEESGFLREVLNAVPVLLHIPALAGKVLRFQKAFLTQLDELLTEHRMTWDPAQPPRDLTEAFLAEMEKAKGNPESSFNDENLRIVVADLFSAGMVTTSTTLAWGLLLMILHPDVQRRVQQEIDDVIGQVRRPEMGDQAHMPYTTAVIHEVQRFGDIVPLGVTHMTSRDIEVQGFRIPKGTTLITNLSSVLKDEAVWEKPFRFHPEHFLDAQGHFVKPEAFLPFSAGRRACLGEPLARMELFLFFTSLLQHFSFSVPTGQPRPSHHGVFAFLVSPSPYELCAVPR

CYP2C9 [4] = molecular target: T3, CYP2C9 (Homo sapiens, UniProt P11712); test: Time dependent inhibition of CYP2C9 (unknown origin) at 10 uM by LC/MS system; type: ADME
T3 sequence (P11712 whole entry): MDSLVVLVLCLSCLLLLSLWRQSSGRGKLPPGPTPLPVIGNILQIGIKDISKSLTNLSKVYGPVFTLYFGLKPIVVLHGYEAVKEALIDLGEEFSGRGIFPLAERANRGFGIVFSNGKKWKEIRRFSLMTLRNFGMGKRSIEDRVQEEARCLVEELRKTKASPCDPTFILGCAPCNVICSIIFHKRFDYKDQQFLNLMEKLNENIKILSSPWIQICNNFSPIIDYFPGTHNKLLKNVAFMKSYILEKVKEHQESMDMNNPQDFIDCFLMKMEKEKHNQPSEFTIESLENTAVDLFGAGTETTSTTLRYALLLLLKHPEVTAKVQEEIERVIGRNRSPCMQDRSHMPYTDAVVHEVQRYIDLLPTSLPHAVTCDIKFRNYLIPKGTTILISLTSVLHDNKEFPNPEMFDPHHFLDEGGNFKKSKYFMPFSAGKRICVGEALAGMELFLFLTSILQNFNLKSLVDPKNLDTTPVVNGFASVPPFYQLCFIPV
Method in brief: (§1)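 Human liver microsomes at 1.0 mg/mL were preincubated 0 or 30 min with compound and NADPH-generating system in 0.1 M sodium phosphate, then diluted ten-fold into incubation containing 200 μM tolbutamide (final) for 10 min to probe CYP2C9. Percent of matched no-inhibitor control was determined at each time. Inactivation = 100 × [1 − ratio of 30-min to 0-min values]; 10% threshold.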

Liver microsome [5] = test: Metabolic activation in human liver microsomes assessed as [3H]GSH adduct formation rate measured per mg of protein at 100 uM by [3H]GSH trapping assay
[6] = Intrinsic clearance for reactive metabolites formation per mg of protein based on cytochrome P450 (unknown origin) inactivation rate by TDI assay; conditions: human
CYP2B6 [7] = molecular target: T4, CYP2B6 (Homo sapiens, UniProt P20813); test: in vitro
T4 sequence (P20813 whole entry): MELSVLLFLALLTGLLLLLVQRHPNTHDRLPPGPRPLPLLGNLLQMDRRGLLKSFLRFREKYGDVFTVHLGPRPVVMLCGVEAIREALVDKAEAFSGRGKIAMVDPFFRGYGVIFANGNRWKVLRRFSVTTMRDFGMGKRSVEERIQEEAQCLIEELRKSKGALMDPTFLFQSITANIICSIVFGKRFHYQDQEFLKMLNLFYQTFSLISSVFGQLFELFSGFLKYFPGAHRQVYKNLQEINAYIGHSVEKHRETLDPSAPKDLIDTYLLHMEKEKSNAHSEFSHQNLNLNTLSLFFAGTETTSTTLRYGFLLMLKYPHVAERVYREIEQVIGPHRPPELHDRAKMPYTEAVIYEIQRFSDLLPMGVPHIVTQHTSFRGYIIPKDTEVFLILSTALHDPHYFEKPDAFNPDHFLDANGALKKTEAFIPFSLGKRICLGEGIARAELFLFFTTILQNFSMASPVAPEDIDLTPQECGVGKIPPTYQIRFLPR

CYP3A4 [8] = molecular target: T5, CYP3A4 (Homo sapiens, UniProt P08684); test: in vitro
T5 sequence (P08684 whole entry): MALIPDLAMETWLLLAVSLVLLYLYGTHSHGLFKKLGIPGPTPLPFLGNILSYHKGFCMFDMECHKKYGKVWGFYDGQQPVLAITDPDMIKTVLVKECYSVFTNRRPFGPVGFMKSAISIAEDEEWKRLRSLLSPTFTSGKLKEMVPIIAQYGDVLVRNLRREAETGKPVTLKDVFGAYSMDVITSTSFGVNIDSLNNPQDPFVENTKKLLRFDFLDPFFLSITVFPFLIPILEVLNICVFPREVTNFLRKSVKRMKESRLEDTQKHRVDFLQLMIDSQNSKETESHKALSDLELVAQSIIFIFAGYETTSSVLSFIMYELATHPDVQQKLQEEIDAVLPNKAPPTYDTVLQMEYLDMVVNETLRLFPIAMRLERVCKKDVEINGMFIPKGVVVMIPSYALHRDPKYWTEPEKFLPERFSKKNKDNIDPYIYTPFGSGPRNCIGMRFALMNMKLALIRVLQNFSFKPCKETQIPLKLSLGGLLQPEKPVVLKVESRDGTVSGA

CYP2C8 [9] = molecular target: T6, CYP2C8 (Homo sapiens, UniProt P10632); test: in vitro
T6 sequence (P10632 whole entry): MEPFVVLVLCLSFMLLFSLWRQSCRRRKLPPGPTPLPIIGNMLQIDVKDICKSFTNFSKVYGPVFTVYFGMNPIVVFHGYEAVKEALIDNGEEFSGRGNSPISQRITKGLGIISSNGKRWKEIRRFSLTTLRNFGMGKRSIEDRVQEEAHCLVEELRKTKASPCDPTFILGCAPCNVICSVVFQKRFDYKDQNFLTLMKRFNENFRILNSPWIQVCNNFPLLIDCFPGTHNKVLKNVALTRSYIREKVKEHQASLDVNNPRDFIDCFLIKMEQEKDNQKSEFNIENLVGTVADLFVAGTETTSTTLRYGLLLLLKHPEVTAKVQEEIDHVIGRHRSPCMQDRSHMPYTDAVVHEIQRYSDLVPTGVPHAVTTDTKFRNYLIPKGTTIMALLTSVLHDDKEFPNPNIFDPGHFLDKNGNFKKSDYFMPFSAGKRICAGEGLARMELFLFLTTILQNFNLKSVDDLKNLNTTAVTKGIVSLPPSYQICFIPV

[10] = Intrinsic clearance for reactive metabolites formation assessed as summation of [3H]GSH adduct formation rate-based reactive metabolites formation and cytochrome P450 (unknown origin) inactivation rate-based reactive metabolites formation; conditions: human
CYP2D6 [11] = molecular target: T2, CYP2D6; test: Time dependent inhibition of CYP2D6 (unknown origin) at 30 uM by LC/MS system; type: ADME
Method in brief: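 Preincubation with HLMs at 1.0 mg/mL in 0.1 M sodium phosphate plus NADPH-generating system for 0 or 30 min, then tenfold dilution into incubation containing 30 μM dextromethorphan for 10 min; chromatographic read-out. Activity relative to controls without inhibitor; inactivation = 100×[1 − %control(30 min)/%control(0 min)], threshold 10%. Initial 100 μM lowered where reversible inhibition was strong.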

CYP2C9 [12] = molecular target: T3, CYP2C9; test: Time dependent inhibition of CYP2C9 (unknown origin) at 30 uM by LC/MS system; type: ADME
Method in brief: as §1

CYP2B6 [13] = molecular target: T4, CYP2B6; test: Time dependent inhibition of CYP2B6 (unknown origin) at 3 uM by LC/MS system; type: ADME
CYP3A4 [14] = molecular target: T5, CYP3A4; test: Time dependent inhibition of CYP3A4 (unknown origin) at 10 uM by LC/MS system; type: ADME
Method in brief: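 CYP3A4: human liver microsomes at 0.5 mg/mL in preincubation, 0.1 M sodium phosphate, NADPH-generating system, 0 or 30 min. Ten-fold dilution into incubation with 2.5 μM midazolam (final), 10 min. Each value is relative to the matched control without inhibitor. % enzyme inactivation = 100 × [1 − %control(30 min)/%control(0 min)]; 10% threshold.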

CYP2C8 [15] = molecular target: T6, CYP2C8; test: Time dependent inhibition of CYP2C8 (unknown origin) at 30 uM by LC/MS system; type: ADME
Method in brief: (§2)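 CYP2C8 in human liver microsomes (1.0 mg/mL in preincubation), 0.1 M sodium phosphate, NADPH-generating system. Preincubation 0 or 30 min, then ten-fold dilution into incubation with 10 μM paclitaxel (final) for 10 min. Activity is taken relative to the matched no-inhibitor control. % inactivation = 100 × [1 − %control(30 min)/%control(0 min)]; threshold 10%.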

CYP2D6 [16] = molecular target: T2, CYP2D6; test: Time dependent inhibition of CYP2D6 (unknown origin) at 10 uM by LC/MS system; type: ADME
Method in brief: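 CYP2D6 activity was measured with 30 μM dextromethorphan (final) after 0 or 30 min preincubation of compound with human liver microsomes (1.0 mg/mL) and NADPH-generating system in 0.1 M sodium phosphate. A ten-fold dilution was followed by a 10-min incubation. % inactivation = 100 × [1 − %control(30 min)/%control(0 min)]; threshold 10%.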

CYP2C9 [17] = molecular target: T3, CYP2C9; test: in vitro
CYP2C8 [18] = molecular target: T6, CYP2C8; test: Time dependent inhibition of CYP2C8 (unknown origin) at 3 uM by LC/MS system; type: ADME
Method in brief: as §2

CYP2B6 [19] = molecular target: T4, CYP2B6; test: Time dependent inhibition of CYP2B6 (unknown origin) at 10 uM by LC/MS system; type: ADME
Method in brief: (§3)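 CYP2B6 in human liver microsomes (1.0 mg/mL in preincubation), 0.1 M sodium phosphate, NADPH-generating system. Preincubation 0 or 30 min, then ten-fold dilution into incubation solution containing 50 μM bupropion (final) for 10 min. Activity is expressed as percent of the matched no-inhibitor control. % inactivation = 100 × [1 − control(30 min)/control(0 min)]; threshold 10%.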

CYP2B6 [20] = molecular target: T4, CYP2B6; test: Time dependent inhibition of CYP2B6 (unknown origin) at 30 uM by LC/MS system; type: ADME
Method in brief: as §3

CYP2C8 [21] = molecular target: T6, CYP2C8; test: Time dependent inhibition of CYP2C8 (unknown origin) at 10 uM by LC/MS system; type: ADME
Method in brief: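 CYP2C8 in human liver microsomes (1.0 mg/mL in preincubation), 0.1 M sodium phosphate, NADPH-generating system. Preincubation 0 or 30 min, then ten-fold dilution into incubation with 10 μM paclitaxel (final) for 10 min.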

SMILES	inhibition at 100 µM (CYP1A2) [%]	PB (Liver microsome [1]) [pmol]	CLH (Liver microsome [2]) [µL/min/mg]	inhibition at 100 µM (CYP2C19; microsomes) [%]	inhibition at 100 µM (CYP2D6 [3]) [%]	Drug metabolism (Liver microsome [5])	clearance [6] [µL/min/mg]	inhibition at 100 µM (CYP2B6 [7]) [%]	inhibition at 100 µM (CYP3A4 [8]) [%]	inhibition at 100 µM (CYP2C8 [9]) [%]	clearance [10] [µL/min/mg]	inhibition at 100 µM (CYP2C19; human liver microsomes) [%]	inhibition at 10 µM (CYP3A4 [14]) [%]	inhibition at 100 µM (CYP2C9 [17]) [%]	also measured
O=C(O)COc1ccc(C(=O)c2cccs2)c(Cl)c1Cl	< 10	436.7	0.042	35	< 10	4.2 pmol/min	0.069	< 10	< 10	< 10	0.111				inhibition at 10 µM (CYP2C9 [4]): 28%
CCOC(=O)C1=C(COCCN)NC(C)=C(C(=O)OC)C1c1ccccc1Cl (stereo unspecified) [AMLODIPINE]	< 10	7.1			< 10	metabolite_not_detected			42	< 10		< 10	< 10		inhibition at 30 µM (CYP2D6 [11]): < 10%; inhibition at 30 µM (CYP2C9 [12]): < 10%; inhibition at 3 µM (CYP2B6 [13]): < 10%
CCN(CC)Cc1cc(Nc2ccnc3cc(Cl)ccc23)ccc1O [AMODIAQUINE]	< 10	208.1	0.021	< 10		2.1 pmol/min		< 10	< 10		0.021			< 10	inhibition at 30 µM (CYP2C8 [15]): < 10%; inhibition at 10 µM (CYP2D6 [16]): < 10%
CCc1oc2ccccc2c1C(=O)c1cc(Br)c(O)c(Br)c1 [BENZBROMARONE]	12	389.9	0.03		< 10	3 pmol/min	0.002				0.032	< 10	< 10		inhibition at 3 µM (CYP2C8 [18]): < 10%; inhibition at 10 µM (CYP2B6 [19]): < 10%
Cc1ccc(-c2cc(C(F)(F)F)nn2-c2ccc(S(N)(=O)=O)cc2)cc1 [CELECOXIB]	< 10	13		< 10		metabolite_not_detected				< 10			< 10		inhibition at 30 µM (CYP2D6 [11]): < 10%; inhibition at 30 µM (CYP2C9 [12]): < 10%; inhibition at 30 µM (CYP2B6 [20]): < 10%
CCc1ccc(CCOc2ccc(CC3SC(=O)NC3=O)cc2)nc1 (stereo unspecified) [PIOGLITAZONE]	< 10	353			< 10	metabolite_not_detected	0.036	38	61		0.036	< 10		< 10	inhibition at 30 µM (CYP2C8 [15]): < 10%
CN(CCOc1ccc(CC2SC(=O)NC2=O)cc1)c1ccccn1 (stereo unspecified) [ROSIGLITAZONE]	< 10	516.1	0.022			2.2 pmol/min	0.028	< 10			0.048	< 10		< 10	inhibition at 10 µM (CYP2C8 [21]): < 10%
COc1cc(C(=O)NS(=O)(=O)c2ccccc2C)ccc1Cc1cn(C)c2ccc(NC(=O)OC3CCCC3)cc12 [ZAFIRLUKAST]	11	36.4			< 10	metabolite_not_detected	0.207				0.207	< 10	43		inhibition at 3 µM (CYP2C8 [18]): < 10%; inhibition at 10 µM (CYP2C9 [4]): < 10%; inhibition at 10 µM (CYP2B6 [19]): < 10%
